From ChEMBL document CHEMBL1165943, “Design and synthesis of new anticancer pyrimidines with multiple-kinase inhibitory effect” (Bioorg Med Chem, 2010)
The source made the active and inactive calls. The calls are words filed in the database; no cut-off is given here.

What was measured:
[1] = system: SF-539; test: Cytotoxicity against human SF539 cells assessed as cell growth at 1 uM after 48 hrs by sulforhodamine B assay; type: functional; settings: SF-539, 48 h, read-out: Activity
[2] = system: OVCAR-4; test: Cytotoxicity against human OVCAR4 cells assessed as cell growth at 0.01 uM after 48 hrs by sulforhodamine B assay; type: functional; settings: OVCAR-4, 48 h, read-out: Activity
[3] = system: SW-620; test: Cytotoxicity against human SW620 cells assessed as cell growth at 0.001 uM after 48 hrs by sulforhodamine B assay; type: functional; settings: SW-620, 48 h, read-out: Activity
[4] = system: COLO 205; test: Cytotoxicity against human COLO205 cells assessed as cell growth at 0.001 uM after 48 hrs by sulforhodamine B assay; type: functional; settings: COLO 205, 48 h, read-out: Activity
Outline: (§1)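 Cells grown in RPMI 1640 with 5% FBS and 2 mM L-glutamine, seeded at 5,000–40,000 cells/well by doubling time. Time-zero plates TCA-fixed after 24 h. Five concentrations (10-fold or half-log dilutions from DMSO stock) added; 48 h at 37 °C, 5% CO2. Cold TCA fixation (final 10%, 60 min, 4 °C), 0.4% SRB stain, dye solubilized in 10 mM trizma base, A515.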

[5] = Cytotoxicity against human Hs 578T cells assessed as cell growth at 1 uM after 48 hrs by sulforhodamine B assay; type: functional; settings: read-out: Activity
[6] = system: EKVX; test: Growth inhibition of human EKVX cells after 48 hrs by sulforhodamine B assay; type: functional, cell-based; settings: for CC50: read-out: LC50 (the source's name)
Outline: (§2)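 Cells grown in RPMI 1640 with 5% FBS and 2 mM L-glutamine, seeded at 5,000–40,000 cells/well according to doubling time. After 24 h, time-zero plates are TCA-fixed. Five concentrations (10-fold or ½log dilutions, DMSO stocks) are applied for 48 h at 37 °C, 5% CO₂. Cells are TCA-fixed, SRB-stained and read at 515 nm. IC₅₀ is taken from [(Ti−Tz)/(C−Tz)]×100 = 50.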

[7] = system: MOLT-4; test: Cytotoxicity against human MOLT4 cells assessed as cell growth at 10 uM after 48 hrs by sulforhodamine B assay; type: functional; settings: MOLT-4, 48 h, read-out: Activity
[8] = system: A549; test: Cytotoxicity against human A549 cells assessed as cell growth at 10 uM after 48 hrs by sulforhodamine B assay; type: functional; settings: A549, 48 h, read-out: Activity; outline: as §1
[9] = system: T47D; test: Cytotoxicity against human T47D cells assessed as cell growth at 1 uM after 48 hrs by sulforhodamine B assay; type: functional; settings: read-out: Activity
[10] = system: HL-60(TB); test: Growth inhibition of human HL-60(TB) cells after 48 hrs by sulforhodamine B assay; type: functional, cell-based; settings: HL-60, 48 h; for CC50: read-out: LC50 (the source's name)
Outline: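 HL-60(TB) suspension cells in RPMI 1640 with 5% FBS receive five 10-fold or ½log drug dilutions from DMSO stock for 48 h at 37 °C, 5% CO2. Settled cells are TCA-fixed, SRB-stained and read at 515 nm against a time-zero plate. […] is solved from [(Ti−Tz)/(C−Tz)]×100 = 50.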

[11] = system: OVCAR-3; test: Cytotoxicity against human OVCAR-3 cells assessed as cell growth at 1 uM after 48 hrs by sulforhodamine B assay; type: functional; settings: OVCAR-3, 48 h, read-out: Activity
[12] = system: A498; test: Cytotoxicity against human A498 cells assessed as cell growth at 0.001 uM after 48 hrs by sulforhodamine B assay; type: functional; settings: A498, 48 h, read-out: Activity; outline: as §1
[13] = system: OVCAR-3; test: Growth inhibition of human OVCAR-3 cells after 48 hrs by sulforhodamine B assay; type: functional, cell-based; settings: OVCAR-3, 48 h; for CC50: read-out: LC50 (the source's name); outline: as §2
[14] = system: SK-OV-3; test: Growth inhibition of human SKOV3 cells after 48 hrs by sulforhodamine B assay; type: functional, cell-based; settings: SK-OV-3, 48 h; outline: as §2
[15] = system: OVCAR-8; test: Cytotoxicity against human OVCAR8 cells assessed as cell growth at 0.001 uM after 48 hrs by sulforhodamine B assay; type: functional; settings: OVCAR-8, 48 h, read-out: Activity
[16] = system: NCI-H460; test: Cytotoxicity against human NCI-H460 cells assessed as cell growth at 0.01 uM after 48 hrs by sulforhodamine B assay; type: functional; settings: NCI-H460, 48 h, read-out: Activity
[17] = system: SF-268; test: Growth inhibition of human SF268 cells after 48 hrs by sulforhodamine B assay; type: functional, cell-based; settings: SF-268, 48 h; for CC50: read-out: LC50 (the source's name); outline: as §2
[18] = system: HOP-92; test: Growth inhibition of human HOP92 cells after 48 hrs by sulforhodamine B assay; type: functional, cell-based; outline: as §2
[19] = system: HCT-116; test: Cytotoxicity against human HCT116 cells assessed as cell growth at 10 uM after 48 hrs by sulforhodamine B assay; type: functional; settings: HCT-116, 48 h, read-out: Activity
[20] = system: SN12C; test: Cytotoxicity against human SN12C cells assessed as cell growth at 100 nM after 48 hrs by sulforhodamine B assay; type: functional; settings: read-out: Activity
[21] = system: LOX IMVI; test: Cytotoxicity against human LOXIMVI cells assessed as cell growth at 0.01 uM after 48 hrs by sulforhodamine B assay; type: functional; settings: read-out: Activity
[22] = system: CAKI-1; test: Growth inhibition of human Caki1 cells after 48 hrs by sulforhodamine B assay; type: functional, cell-based; settings: CAKI-1, 48 h
Outline: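 Five-dose SRB assay. Cells in RPMI 1640 with 5% FBS and 2 mM L-glutamine were seeded at 5,000–40,000 cells/well, with a TCA-fixed time-zero plate (Tz) taken at 24 h. Compound stocks were in DMSO, serially diluted 10-fold or ½-log to five concentrations, and incubated 48 h at 37 °C. Plates were stained with SRB and read at 515 nm. IC₅₀ was taken where [(Ti−Tz)/(C−Tz)]×100 = 50.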

[23] = system: MDA-MB-468; test: Cytotoxicity against human MDA-MB-468 cells assessed as cell growth at 100 nM after 48 hrs by sulforhodamine B assay; type: functional; settings: MDA-MB-468, 48 h, read-out: Activity
[24] = system: HCT-116; test: Cytotoxicity against human HCT116 cells assessed as cell growth at 0.001 uM after 48 hrs by sulforhodamine B assay; type: functional; settings: HCT-116, 48 h, read-out: Activity
[25] = system: SW-620; test: Cytotoxicity against human SW620 cells assessed as cell growth at 1 uM after 48 hrs by sulforhodamine B assay; type: functional; settings: SW-620, 48 h, read-out: Activity
[26] = system: IGROV-1; test: Cytotoxicity against human IGROV1 cells assessed as cell growth at 0.001 uM after 48 hrs by sulforhodamine B assay; type: functional; settings: IGROV-1, 48 h, read-out: Activity
[27] = system: CAKI-1; test: Cytotoxicity against human Caki1 cells assessed as cell growth at 0.01 uM after 48 hrs by sulforhodamine B assay; type: functional; settings: CAKI-1, 48 h, read-out: Activity; outline: as §1

CC(=O)Nc1cccc(-c2ccc(-c3ccnc(NC(=O)Nc4cc(C(F)(F)F)cc(C(F)(F)F)c4)n3)cn2)c1.Cl
growth at 1 µM [1]: 37% | growth at 0.01 µM [2]: 78% | growth at 0.001 µM [3]: 95% | growth at 0.001 µM [4]: 103% | growth at 1 µM [5]: 43% | GI50 [6]: 1.44 µM | IC50 [6]: 1.44 µM | TGI [6]: 5.71 µM | CC50 [6]: > 100 µM | growth at 10 µM [7]: 11% | growth at 10 µM [8]: -86% | growth at 1 µM [9]: -3% | GI50 [10]: 3.78 µM | IC50 [10]: 3.78 µM | TGI [10]: 96.1 µM | CC50 [10]: > 100 µM | growth at 1 µM [11]: -52% | growth at 0.001 µM [12]: 95% | GI50 [13]: 1.85 µM | IC50 [13]: 1.85 µM | TGI [13]: 4.23 µM | CC50 [13]: 9.69 µM | GI50 [14]: 13.1 µM | IC50 [14]: 13.1 µM | LC50 (concentration giving 50% net cell kill) [14]: 78.8 µM | TGI [14]: 32.2 µM | growth at 0.001 µM [15]: 102% | growth at 0.01 µM [16]: 93% | GI50 [17]: 4.92 µM | IC50 [17]: 4.92 µM | TGI [17]: 23.9 µM | CC50 [17]: 98.7 µM | LC50 [18]: inactive | TGI [18]: inactive | IC50 ([18]; hop-92): Not Active | growth at 10 µM [19]: 100% | growth at 0.1 µM [20]: 86% | growth at 0.01 µM [21]: 86% | GI50 [22]: 2.37 µM | IC50 [22]: 2.37 µM | LC50 (lethal concentration 50%) [22]: > 100 µM | TGI [22]: 8.34 µM | growth at 0.1 µM [23]: 47% | growth at 0.001 µM [24]: 92% | growth at 1 µM [25]: -33% | growth at 0.001 µM [26]: 95% | growth at 0.01 µM [27]: 104%

CC(=O)c1ccccc1-c1ccc(-c2ccnc(NC(=O)Nc3cc(N4CCOCC4)cc(C(F)(F)F)c3)n2)cn1
growth at 1 µM [1]: 45% | growth at 0.01 µM [2]: 108% | growth at 0.001 µM [3]: 98% | growth at 0.001 µM [4]: 109% | growth at 1 µM [5]: 22% | GI50 [6]: > 100 µM | IC50 [6]: > 100 µM | TGI [6]: > 100 µM | CC50 [6]: > 100 µM | growth at 10 µM [7]: 101% | growth at 10 µM [8]: 74% | growth at 1 µM [9]: 60% | GI50 [10]: > 100 µM | IC50 [10]: > 100 µM | TGI [10]: > 100 µM | CC50 [10]: > 100 µM | growth at 1 µM [11]: 70% | growth at 0.001 µM [12]: 85% | GI50 [13]: 6.18 µM | IC50 [13]: > 100 µM | TGI [13]: > 100 µM | CC50 [13]: > 100 µM | GI50 [14]: > 100 µM | IC50 [14]: 9.42 µM | LC50 (concentration giving 50% net cell kill) [14]: > 100 µM | TGI [14]: > 100 µM | growth at 0.001 µM [15]: 92% | growth at 0.01 µM [16]: 110% | GI50 [17]: > 100 µM | IC50 [17]: 40.2 µM | TGI [17]: > 100 µM | CC50 [17]: > 100 µM | TGI [18]: inactive | GI50 ([18]; Homo sapiens, HOP-92, 48 h): 4.29 µM | IC50 ([18]; Homo sapiens, HOP-92, 48 h, read-out: IC50): 2.95 µM | CC50 ([18]; Homo sapiens, HOP-92, 48 h, read-out: LC50 (the source's name)): > 100 µM | growth at 10 µM [19]: 66% | growth at 0.1 µM [20]: 83% | growth at 0.01 µM [21]: 106% | GI50 [22]: 6.89 µM | IC50 [22]: > 100 µM | LC50 (lethal concentration 50%) [22]: > 100 µM | TGI [22]: > 100 µM | growth at 0.1 µM [23]: 103% | growth at 0.001 µM [24]: 95% | growth at 1 µM [25]: 84% | growth at 0.001 µM [26]: 98% | growth at 0.01 µM [27]: 92%
